According to ChEMBL document CHEMBL2062435, “Synthesis and in vitro antibacterial activity of gemifloxacin derivatives containing a substituted benzyloxime moiety” (2012):

How the values were obtained:
Type in all cases: functional
[1] = test system: Escherichia coli; assay: Antimicrobial activity against Escherichia coli 10-1 after 18-24 hrs by two-fold serial dilution method
Outline: (§1)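 Agar-medium twofold serial dilution against Gram-positive and Gram-negative strains; MIC taken as the lowest compound concentration giving complete inhibition of bacterial growth after incubation at 35 °C for 18-24 h.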

[2] = test system: Escherichia coli; assay: Antimicrobial activity against Escherichia coli 10-3 after 18-24 hrs by two-fold serial dilution method; outline: as §1
[3] = test system: Staphylococcus epidermidis; assay: Antimicrobial activity against extended spectrum beta-lactamases-producing methicillin-resistant Staphylococcus epidermidis 10-13 after 18-24 hrs by two-fold serial dilution method
Outline: (§2)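 Agar twofold serial dilution MIC against clinical isolates. MIC was taken as the lowest concentration giving complete inhibition of bacterial growth after incubation at 35 °C for 18-24 h.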

[4] = test system: Staphylococcus epidermidis; assay: Antimicrobial activity against extended spectrum beta-lactamases-producing methicillin-sensitive Staphylococcus epidermidis 10-15 after 18-24 hrs by two-fold serial dilution method; outline: as §1
[5] = test system: Klebsiella pneumoniae; assay: Antimicrobial activity against Klebsiella pneumoniae 10-4 after 18-24 hrs by two-fold serial dilution method; outline: as §1
[6] = test system: Streptococcus pneumoniae; assay: Antimicrobial activity against extended spectrum beta-lactamases-producing Streptococcus pneumoniae 10-1 after 18-24 hrs by two-fold serial dilution method; outline: as §1
[7] = test system: Enterococcus faecium; assay: Antimicrobial activity against Enterococcus faecium 10-9 after 18-24 hrs by two-fold serial dilution method; outline: as §1
[8] = test system: Klebsiella pneumoniae; assay: Antimicrobial activity against Klebsiella pneumoniae 10-3 after 18-24 hrs by two-fold serial dilution method; outline: as §1
[9] = test system: Escherichia coli; assay: Antimicrobial activity against extended spectrum beta-lactamases-producing Escherichia coli 10-3 after 18-24 hrs by two-fold serial dilution method; outline: as §1
[10] = test system: Escherichia coli; assay: Antimicrobial activity against extended spectrum beta-lactamases-producing Escherichia coli 10-4 after 18-24 hrs by two-fold serial dilution method; outline: as §1
[11] = test system: Staphylococcus aureus; assay: Antimicrobial activity against extended spectrum beta-lactamases-producing methicillin-resistant Staphylococcus aureus 10-11 after 18-24 hrs by two-fold serial dilution method; outline: as §2
[12] = test system: Escherichia coli; assay: Antimicrobial activity against Escherichia coli ATCC 25922 after 18-24 hrs by two-fold serial dilution method; outline: as §1
[13] = test system: Klebsiella pneumoniae; assay: Antimicrobial activity against extended spectrum beta-lactamases-producing Klebsiella pneumoniae 10-1 after 18-24 hrs by two-fold serial dilution method; outline: as §1
[14] = test system: Klebsiella pneumoniae; assay: Antimicrobial activity against extended spectrum beta-lactamases-producing Klebsiella pneumoniae 10-3 after 18-24 hrs by two-fold serial dilution method; outline: as §1
[15] = test system: Pseudomonas aeruginosa; assay: Antimicrobial activity against extended spectrum beta-lactamases-producing Pseudomonas aeruginosa 10-5 after 18-24 hrs by two-fold serial dilution method; outline: as §1
[16] = test system: Staphylococcus aureus; assay: Antimicrobial activity against extended spectrum beta-lactamases-producing methicillin-sensitive Staphylococcus aureus 10-13 after 18-24 hrs by two-fold serial dilution method; outline: as §1
[17] = test system: Pseudomonas aeruginosa; assay: Antimicrobial activity against Pseudomonas aeruginosa 10-12 after 18-24 hrs by two-fold serial dilution method; outline: as §1
[18] = test system: Enterococcus faecalis; assay: Antimicrobial activity against Enterococcus faecalis 10-7 after 18-24 hrs by two-fold serial dilution method; outline: as §1
[19] = test system: Escherichia coli; assay: Antimicrobial activity against Escherichia coli 10-2 after 18-24 hrs by two-fold serial dilution method; outline: as §1
[20] = test system: Enterococcus faecium; assay: Antimicrobial activity against Enterococcus faecium 10-5 after 18-24 hrs by two-fold serial dilution method; outline: as §1
[21] = test system: Klebsiella pneumoniae; assay: Antimicrobial activity against extended spectrum beta-lactamases-producing Klebsiella pneumoniae 10-2 after 18-24 hrs by two-fold serial dilution method; outline: as §1
[22] = test system: Enterococcus faecalis; assay: Antimicrobial activity against Enterococcus faecalis 10-5 after 18-24 hrs by two-fold serial dilution method; outline: as §1
[23] = test system: Staphylococcus aureus; assay: Antimicrobial activity against Staphylococcus aureus ATCC […] after 18-24 hrs by two-fold serial dilution method; outline: as §1
[24] = test system: Staphylococcus aureus; assay: Antimicrobial activity against extended spectrum beta-lactamases-producing methicillin-resistant Staphylococcus aureus 10-15 after 18-24 hrs by two-fold serial dilution method; outline: as §2
[25] = test system: Pseudomonas aeruginosa; assay: Antimicrobial activity against extended spectrum beta-lactamases-producing Pseudomonas aeruginosa 10-18 after 18-24 hrs by two-fold serial dilution method; outline: as §1
[26] = test system: Pseudomonas aeruginosa; assay: Antimicrobial activity against extended spectrum beta-lactamases-producing Pseudomonas aeruginosa 10-9 after 18-24 hrs by two-fold serial dilution method; outline: as §1
[27] = test system: Staphylococcus epidermidis; assay: Antimicrobial activity against extended spectrum beta-lactamases-producing methicillin-sensitive Staphylococcus epidermidis 10-11 after 18-24 hrs by two-fold serial dilution method; outline: as §1
[28] = test system: Enterococcus faecalis; assay: Antimicrobial activity against Enterococcus faecalis 10-6 after 18-24 hrs by two-fold serial dilution method; outline: as §1
[29] = test system: Pseudomonas aeruginosa; assay: Antimicrobial activity against extended spectrum beta-lactamases-producing Pseudomonas aeruginosa 10-20 after 18-24 hrs by two-fold serial dilution method; outline: as §1
[30] = test system: Staphylococcus epidermidis; assay: Antimicrobial activity against extended spectrum beta-lactamases-producing methicillin-sensitive Staphylococcus epidermidis 10-13 after 18-24 hrs by two-fold serial dilution method; outline: as §1
[31] = test system: Escherichia coli; assay: Antimicrobial activity against extended spectrum beta-lactamases-producing Escherichia coli 10-2 after 18-24 hrs by two-fold serial dilution method; outline: as §1
[32] = test system: Streptococcus pneumoniae; assay: Antimicrobial activity against extended spectrum beta-lactamases-producing Streptococcus pneumoniae 10-4 after 18-24 hrs by two-fold serial dilution method; outline: as §1
[33] = test system: Klebsiella pneumoniae; assay: Antimicrobial activity against Klebsiella pneumoniae 10-2 after 18-24 hrs by two-fold serial dilution method; outline: as §1
[34] = test system: Staphylococcus epidermidis; assay: Antimicrobial activity against extended spectrum beta-lactamases-producing methicillin-resistant Staphylococcus epidermidis 10-10 after 18-24 hrs by two-fold serial dilution method; outline: as §2
[35] = test system: Staphylococcus aureus; assay: Antimicrobial activity against extended spectrum beta-lactamases-producing methicillin-sensitive Staphylococcus aureus 10-14 after 18-24 hrs by two-fold serial dilution method; outline: as §1
[36] = test system: Pseudomonas aeruginosa; assay: Antimicrobial activity against extended spectrum beta-lactamases-producing Pseudomonas aeruginosa 10-15 after 18-24 hrs by two-fold serial dilution method; outline: as §1

Structure (SMILES): COc1ccc(CO/N=C2\CN(c3nc4c(cc3F)c(=O)c(C(=O)O)cn4C3CC3)CC2CN)c(OC)c1OC.CS(=O)(=O)O (racemic)
- MIC [1]: 64 µg/mL
- MIC [2]: 16 µg/mL
- MIC [3]: 0.5 µg/mL
- MIC [4]: 2 µg/mL
- MIC [5]: > 128 µg/mL
- MIC [6]: 0.5 µg/mL
- MIC [7]: 8 µg/mL
- MIC [8]: 8 µg/mL
- MIC [9]: 32 µg/mL
- MIC [10]: 4 µg/mL
- MIC [11]: 2 µg/mL
- MIC [12]: 0.03 µg/mL
- MIC [13]: > 128 µg/mL
- MIC [14]: > 128 µg/mL
- MIC [15]: 8 µg/mL
- MIC [16]: 0.015 µg/mL
- MIC [17]: 8 µg/mL
- MIC [18]: 2 µg/mL
- MIC [19]: 16 µg/mL
- MIC [20]: 4 µg/mL
- MIC [21]: > 128 µg/mL
- MIC [22]: 1 µg/mL
- MIC [23]: 0.015 µg/mL
- MIC [24]: 0.25 µg/mL
- MIC [25]: 8 µg/mL
- MIC [26]: 8 µg/mL
- MIC [27]: 2 µg/mL
- MIC [28]: 2 µg/mL
- MIC [29]: 4 µg/mL
- MIC [30]: 0.03 µg/mL
- MIC [31]: 128 µg/mL
- MIC [32]: 0.06 µg/mL
- MIC [33]: > 128 µg/mL
- MIC [34]: 2 µg/mL
- MIC [35]: 0.015 µg/mL
- MIC [36]: 16 µg/mL

Structure (SMILES): C[C@H]1COc2c(N3CCN(C)CC3)c(F)cc3c(=O)c(C(=O)O)cn1c23.C[C@H]1COc2c(N3CCN(C)CC3)c(F)cc3c(=O)c(C(=O)O)cn1c23.O [LEVOFLOXACIN]
- MIC [1]: 4 µg/mL
- MIC [2]: 4 µg/mL
- MIC [3]: 4 µg/mL
- MIC [4]: 128 µg/mL
- MIC [5]: 32 µg/mL
- MIC [7]: 32 µg/mL
- MIC [9]: 8 µg/mL
- MIC [11]: 32 µg/mL
- MIC [12]: < 0.008 µg/mL
- MIC [13]: 8 µg/mL
- MIC [14]: 8 µg/mL
- MIC [15]: 0.25 µg/mL
- MIC [16]: 0.5 µg/mL
- MIC [17]: 0.25 µg/mL
- MIC [18]: 16 µg/mL
- MIC [19]: 0.25 µg/mL
- MIC [20]: 32 µg/mL
- MIC [21]: 8 µg/mL
- MIC [22]: 8 µg/mL
- MIC [23]: 0.25 µg/mL
- MIC [24]: 16 µg/mL
- MIC [26]: 0.25 µg/mL
- MIC [27]: 128 µg/mL
- MIC [28]: 64 µg/mL
- MIC [29]: 0.25 µg/mL
- MIC [30]: 4 µg/mL
- MIC [31]: 16 µg/mL
- MIC [33]: 32 µg/mL
- MIC [34]: 8 µg/mL
- MIC [35]: 0.25 µg/mL
- MIC [36]: 0.5 µg/mL

Structure (SMILES): CS(=O)(=O)O.NCC1CN(c2nc3c(cc2F)c(=O)c(C(=O)O)cn3C2CC2)C/C1=N\OCc1cc2c(cc1[N+](=O)[O-])OCO2 (racemic)
- MIC [1]: > 128 µg/mL
- MIC [2]: 32 µg/mL
- MIC [3]: 1 µg/mL
- MIC [4]: 2 µg/mL
- MIC [5]: > 128 µg/mL
- MIC [7]: 8 µg/mL
- MIC [8]: 8 µg/mL
- MIC [9]: 32 µg/mL
- MIC [10]: 8 µg/mL
- MIC [11]: 4 µg/mL
- MIC [12]: 0.008 µg/mL
- MIC [13]: > 128 µg/mL
- MIC [14]: > 128 µg/mL
- MIC [15]: 8 µg/mL
- MIC [16]: 0.25 µg/mL
- MIC [17]: 8 µg/mL
- MIC [18]: 8 µg/mL
- MIC [19]: 8 µg/mL
- MIC [20]: 16 µg/mL
- MIC [21]: > 128 µg/mL
- MIC [22]: 4 µg/mL
- MIC [23]: 0.008 µg/mL
- MIC [24]: 2 µg/mL
- MIC [25]: 4 µg/mL
- MIC [26]: 4 µg/mL
- MIC [27]: 0.25 µg/mL
- MIC [28]: 32 µg/mL
- MIC [29]: 4 µg/mL
- MIC [30]: 8 µg/mL
- MIC [31]: > 128 µg/mL
- MIC [32]: 2 µg/mL
- MIC [33]: > 128 µg/mL
- MIC [34]: 2 µg/mL
- MIC [35]: 0.25 µg/mL
- MIC [36]: 8 µg/mL
